Sampled rows, rich in hits. Any-hit rate of the full collection: about 2.9%.
TRPC4 act: activators of mouse TRPC4 channel, primary screen, Fluo4 calcium, HEK293 TRPC4beta/mu-opioid cells. B-score at 10 µM. Fluo4 calcium fluorescence; stronger effect = higher value. 310,000 compounds, 0.49% hits. Short transient receptor potential channel 4 (Mus musculus), Q9QUQ5;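 active = B-score above 5 SD of library B-scores, and initial fluorescence ratio not above library mean plus 5 SD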;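 also: positive B-score marks a calcium rise read as TRPC4 activation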
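Assay system – TRPC4beta and mu-opioid receptor HEK293 stable cells · Measured by – Fluo4 fluorescence, kinetic · Schedule – dye loading 45 min room temperature, 110 s kinetic read · Read-out – B-scored integrated calcium fluorescence ratio · Controls – buffer and maximal DAMGO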
Kir21 block: inhibitors of mouse Kir2.1 inward-rectifier potassium channel; Inward rectifier potassium channel 2 (Mus musculus), P35561; HEK293-Kir2.1, FluxOR thallium flux fluorescence; stronger effect = lower value; B-score at 10 µM; 310,000 compounds, 0.85% hits; AID 1672, 2009;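 active = fluorescence ratio B-score at or below minus 3 SD of library scores, with starting-brightness B-score within 2 SD, cut at about -4.2 in these data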;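 also: channel flux triggered by added potassium and thallium sulfate stimulus; B-score of peak minus minimum fluorescence over baseline after thallium stimulus; more negative B-score means stronger Kir2.1 block with less thallium influx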
Target sequence (P35561 whole entry, looked up): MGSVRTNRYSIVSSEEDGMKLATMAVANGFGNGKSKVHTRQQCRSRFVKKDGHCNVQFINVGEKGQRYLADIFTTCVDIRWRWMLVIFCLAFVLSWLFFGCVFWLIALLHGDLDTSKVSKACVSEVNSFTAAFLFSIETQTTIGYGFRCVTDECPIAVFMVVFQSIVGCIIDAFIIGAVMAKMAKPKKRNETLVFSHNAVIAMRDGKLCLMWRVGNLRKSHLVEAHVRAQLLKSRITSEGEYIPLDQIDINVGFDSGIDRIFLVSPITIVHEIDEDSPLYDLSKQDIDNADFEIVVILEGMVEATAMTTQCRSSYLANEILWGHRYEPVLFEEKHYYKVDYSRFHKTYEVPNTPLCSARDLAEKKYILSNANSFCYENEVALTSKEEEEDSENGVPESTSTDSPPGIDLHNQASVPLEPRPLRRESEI
TRPC6 activator: mouse TRPC6 channel activators, primary screen, cell-based, HEK293, membrane potential dye; Short transient receptor potential channel 6 (Mus musculus), Q61143; HEK293-TRPC6 membrane potential dye fluorescence; stronger effect = higher value; B-score at 10 µM; 310,000 compounds, 0.13% hits;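 active = B-score of the integrated fluorescence ratio above library mean plus 3 SD, and starting fluorescence ratio within library mean plus 5 SD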;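 also: higher score means more depolarization so channel activation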
TRPC4 PAM: positive allosteric modulators of TRPC4, primary screen, cell-based, mouse TRPC4beta, HEK293 mu-opioid, Fluo-4 calcium; 310,000 compounds, 0.42% hits; DAMGO EC20, Fluo-4 Ca2+ flux; stronger effect = higher value; B-score at 10 µM;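 active = B-score of calcium response area above 5 SD of library B-scores, with initial fluorescence ratio within 5 SD of library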;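 also: B-score of integrated fluorescence ratio over time as area under calcium response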
TRPC4 inh: inhibitors of mouse TRPC4 channel, primary screen, Fluo4 calcium, HEK293 TRPC4beta/mu-opioid cells; Short transient receptor potential channel 4 (Mus musculus), Q9QUQ5; DAMGO-evoked Fluo4 calcium flux; stronger effect = lower value; B-score at 10 µM; 300,000 compounds, 0.39% hits; AID 2247, 2010;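 active = B-score over 3 SD under the library average, no early fluorescence shift, positive overall ratio signal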
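Assay system: HEK293 cells with stable TRPC4beta plus mu-opioid receptor expression. Dosing: single dose. Measured by: Fluo4 Ca2+ flux fluorescence. Also added: DAMGO in two steps, submaximal then maximal. Read-out: B score from integrated Fluo4 fluorescence ratio.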
TRPC6 inh: mouse TRPC6 channel inhibitors, primary screen, cell-based, HEK293, membrane potential dye; 310,000 compounds, 1.1% hits; Short transient receptor potential channel 6 (Mus musculus), Q61143; AID 2553, 2010; B-score at 10 µM; ACh-evoked depolarization; stronger effect = lower value;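 active = B-score under library mean minus 3 SD, initial fluorescence not abnormally high, positive integrated signal ratio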;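 also: B-score derived from integrated fluorescence ratio over the kinetic read; more negative B-score means stronger inhibition of depolarization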
Numbers without * were called inactive; i = inactive.

SMILES	TRPC4 act	Kir21 block	TRPC6 activator	TRPC4 PAM	TRPC4 inh	TRPC6 inh
O=S(=O)(Nc1ccc(S(=O)(=O)Nc2ccccc2)cc1)c1ccccc1	i	0	i	11*	i	i
CCOC(=O)C1CCCN(CCC(=O)Nc2cccc(F)c2)C1 (configuration not stated)	i	-0.47	i	i	i	i
CC1CCc2nn(CC(=O)NCCCN3CCCC3=O)cc2C1 (configuration not stated)	i	-1.4	i	i	i	i
CCCNC(=O)Cn1cnc2sc(C(=O)Nc3ccc4c(c3)OCO4)c(C)c2c1=O	i	-1.6	i	i	i	i
CCOCCCNCc1cc(Br)ccc1OCc1ccccc1	i	-3.5	i	i	-6*	i
Cc1cccc(OCCCc2c(C)n[nH]c2C)c1	i	-1.1	i	i	-6*	i
C#C[C@]1(O)CC[C@H]2[C@@H]3CCc4cc(OC)ccc4[C@H]3CC[C@@]21C	i	-1.1	i	i	i	i
Cn1cnnc1SCc1ccc(C(=O)n2ncc(C#N)c2N)cc1	i	1.4	i	i	i	i
CCOC(=O)c1c(NC(=O)c2ccc(S(=O)(=O)N3CCOCC3)cc2)sc2c1CCN(C(C)C)C2	i	0.85	i	i	i	i
Cc1cc(S(=O)(=O)Nc2ccc3cn[nH]c3c2)c(C)cc1Cl	i	-5.2*	i	i	i	i
CCOC(=O)C1=C(C)N(C)C(=S)NC1c1cccc(Cl)c1Cl (configuration not stated)	i	-2.6	i	21*	i	i
O/N=C/Cc1[nH]c2ccccc2c1-c1ccccc1	i	0.34	i	i	-5*	i
COc1ccccc1CNC(=O)N1CCN(S(=O)(=O)c2ccc(C)cc2)CC1	i	1.4	i	i	i	i
Cc1ccc(S(=O)(=O)NCCCNC(=O)c2ccccc2)cc1	i	-1.6	i	i	i	i
Cc1ccc(SC(C)C(=O)Nc2ccccc2-c2ccccc2)cc1 (configuration not stated)	i	-6.9*	i	i	i	i
COc1ccc(CC2(CO)CCN(C/C=C/c3ccccc3OC)CC2)cc1	i	-0.02	i	i	-6*	i
CN1CCN(CCOC2Cc3ccccc3Sc3ccc(Cl)cc32)CC1 (configuration not stated)	i	-10*	i	i	i	i
CCn1c(N2CCN(C(=S)NCC(C)C)CC2)nc2ccccc21	105*	0.52	i	i	i	i
CCOC(=O)N1CCN(C(=O)CCN2C(=O)/C(=C\c3ccccc3OC)SC2=S)CC1	i	-0.06	i	i	i	i
CCCc1nc2oc3c(NCCN(C)C)ncnc3c2c2c1CCCC2	i	-0.53	i	i	-6*	i
Cc1ccc(Cl)c(OCC(=O)NCC(c2cccs2)N2CCOCC2)c1 (configuration not stated)	i	-7.8*	i	i	i	i
COc1ccccc1NS(=O)(=O)c1ccc(O)c(C(N)=O)c1	i	-4.2*	i	i	i	i
O=C(Cc1ccccc1)N/N=C/c1ccc(-c2ccc([N+](=O)[O-])cc2)o1	i	-0.03	i	i	i	i
Cc1ccc(-n2c(C)cc(C)c(C#N)c2=O)cc1Cl	45*	0.48	i	i	-6*	i
O=C(N/N=C\c1ccc(Cl)s1)C1COc2ccccc2O1 (configuration not stated)	70*	0.69	i	i	i	i
SMILES	TRPC4 act	Kir21 block	TRPC6 activator	TRPC4 PAM	TRPC4 inh	TRPC6 inh
O=c1c2cc(Br)ccc2nc(-c2ccc(Cl)cc2)n1O	175*	-1.7	i	i	i	i
CCN(CC(=O)Nc1ccccc1C(F)(F)F)C(=O)c1cc2c(s1)CCCCC2	i	0.39	i	i	i	i
COc1ccc(CCNC(=O)C2CC=CCC2C(=O)O)cc1 (configuration not stated)	i	-0.88	i	12*	i	i
COc1ccc(-n2cc(CNCc3cccnc3)c(-c3cccc(F)c3)n2)cc1	94*	-0.19	i	i	i	i
COC(=O)CSc1nc2ccccn2c(=O)c1C=O	i	-0.76	i	i	-6*	i
COc1ccc(CCNC(=O)COC(=O)C23CC4CC(CC(C4)C2)C3)cc1	i	-7.3*	i	i	i	i
CC1=C(c2ccccc2)CCC1=O	i	0.45	i	i	i	i
C=CCN(c1nc(C)cc(OC)n1)S(=O)(=O)c1ccc(C)cc1	i	-0.02	i	i	i	i
O=c1[nH][nH]c(-c2ccccc2)c1C=Nc1cccc(Cl)c1	i	-0.16	i	i	i	i
CCOC(=O)/C(C#N)=C/c1cccc(C)c1	i	-0.87	i	i	i	i
COCCNC(=O)/C(C#N)=C/c1cc(C(C)C)c(OC)cc1C	i	-0.07	i	17*	i	i
O=C(/C=C\c1ccc(-c2ccccc2)o1)c1ccccc1	i	-1.7	i	i	i	i
CCN(CC)CCNC(=O)c1cc2c(-c3ccc(Cl)cc3)nn(C)c2s1	i	-1.4	i	i	i	i
c1ccc2c(N3CCCCCC3)nc(-c3ccncc3)nc2c1	i	0.6	i	i	i	i
CCOC(=O)CSc1nnc(-c2cccs2)n1-c1ccccc1	i	0.53	i	i	i	i
N=c1c2c(-c3ccccc3)c(-c3ccccc3)oc2ncn1CCN1CCOCC1	i	-2.3	i	i	i	i
CCCN1C(=O)/C(=C/c2ccc(OCC(=O)OCC)cc2)NC1=S	i	0.91	i	i	i	i
COc1ccc(OC(C)C(=O)N(C)Cc2nc(-c3ccc(OC)cc3)no2)cc1 (configuration not stated)	i	-0.89	i	i	i	i
O=C(COc1ccc(Br)cc1Cl)NC1CCN(Cc2ccccc2)CC1	i	-10*	i	i	i	i
COc1ccc(OCC(=O)Nc2ccccc2N2CCN(C)CC2)cc1	i	-1.6	i	i	-6*	i
C/C=C/c1ccc(OCC(O)CNCCc2ccc(OC)cc2)c(OC)c1 (configuration not stated)	i	-6*	i	i	i	i

Source: PubChem
